Results on five compounds are retold here after ChEMBL document CHEMBL4613274, “Chimeric Peptidomimetics of SOCS 3 Able to Interact with JAK2 as Anti-inflammatory Compounds” (ACS Med Chem Lett, 2020).

Data set [1] deals with Signal transducer and activator of transcription 3 (Mus musculus) (UniProt P42227). The data set is described as follows: Inhibition of IFNgamma and IL6 induced STAT3 nuclear translocation in mouse VSMC cells at 5 uM pretreated for 90 mins using TAMRA-conjugated peptide followed by IFNgamma and IL6 stimulation for 1 hr by DAPI staining based immunofluorescence assay relative to control. The class given is cell-based. The method in brief:
(§1)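 Primary mouse VSMCs stimulated with IFNγ+IL-6 with or without TAMRA-labeled peptide 5 μM; immunofluorescence for phospho-STAT3 with DAPI nuclear counterstain, confocal imaging. P-STAT3 fluorescence intensity given as percentage, mean ± SEM, n = 3 independent experiments.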

Data set [2] deals with RAW264.7. The data set is described as follows: Antioxidant activity against mouse RAW264.7 cells assessed as reduction in IFNgamma and IL6-induced mRNA expression of Nox2 at […] pretreated for 90 mind followed by IFNgamma and IL6 stimulation for 1 hr by Trizol reagent based RT-PCR analysis. It counts as functional, cell-based. The method in brief:
(§2)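 RAW264.7 murine macrophage-like cells; peptides (conjugated to HIV Tat 48–60 for cell entry) or Ala/Arg negative-control peptide at 12.5 μM, then IFNγ+IL-6 stimulation 1 h. Cxcl10, Ccl5 and Nox2 mRNA quantified by real-time PCR.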

A short description of data set [3]: Drug distribution in cytoplasm of mouse VSMC measured after 2 hrs by confocal microscopy. It counts as ADME, subcellular. Particulars: in vitro. The method in brief: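 Primary murine vascular smooth muscle cells exposed to fluorescent (TAMRA-labeled), Tat 48–60-conjugated peptides; uptake and subcellular distribution imaged by confocal microscopy after 2 h.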

The subject of data set [4] is RAW264.7. The data set is described as follows: Antiinflammatory activity against mouse RAW264.7 cells assessed as reduction in IFNgamma and IL6-induced mRNA expression of Ccl5 at […] pretreated for 90 mind followed by IFNgamma and IL6 stimulation for 1 hr by Trizol reagent based RT-PCR analysis. The class given is functional, cell-based. The method in brief: as §2

Data set [5] addresses Signal transducer and activator of transcription 3 (Mus musculus) (UniProt P42227). In words: Inhibition of IFNgamma and IL6 induced STAT3 activation in mouse VSMC cells assessed as decrease in STAT3 phosphorylation at 5 uM pretreated for 90 mins using TAMRA-conjugated peptide followed by IFNgamma and IL6 stimulation for 1 hr by DAPI staining based immunofluorescence assay relative to control. The class given is cell-based. The method in brief:
as §1

The nature of data set [6]: Stability of compound in FBS assessed as residual concentration at 80 uM incubated for 2 hrs by RP-HPLC analysis. As to conditions: cattle, fetal bovine serum (FBS); read-out: Stability. The class given is physicochemical. The method in brief:
(§3)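 Pure peptides incubated in fetal bovine serum; decrease of chromatographic peak area followed over time, expressed as area percentage remaining.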

Data set [7] has as its system RAW264.7. In words: Antiinflammatory activity against mouse RAW264.7 cells assessed as reduction in IFNgamma and IL6-induced mRNA expression of Cxcl10 at […] pretreated for 90 mind followed by IFNgamma and IL6 stimulation for 1 hr by Trizol reagent based RT-PCR analysis. It counts as functional, cell-based. In short, it runs like this: as §2
Data set [8] can be described thus: Stability of compound in FBS assessed as decrease in chromatographic peak at 80 uM incubated up to 4 hrs by RP-HPLC analysis. It counts as physicochemical. Particulars: cattle. In short, it runs like this: as §3
Data set [9] has as its target Tyrosine-protein kinase JAK2 (Homo sapiens, UniProt O60674). In words: Binding affinity to human N-terminal His-tagged JAK2 catalytic domain (826 to 1132 end residues) at 25 degree C by microscale thermophoresis assay. In short, it runs like this: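 JAK2 catalytic domain binding by microscale thermophoresis; labeled target with 1:1 serial dilutions of peptide (14–16 samples) from stocks of ~404–409 μM in labeling buffer pH 7.5. Temperature-induced fluorescence change plotted versus peptide concentration; KD from fitting of binding isotherm.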
A general note: Microscale thermophoresis detects binding through changes in fluorescence in a small temperature gradient.

The nature of data set [10]: Stability of compound in FBS assessed as drug degradation at 80 uM incubated for 2 hrs by RP-HPLC analysis. The class given is physicochemical. Particulars: cattle, fetal bovine serum (FBS); read-out: Drug degradation. In short, it runs like this:
as §3

Active and inactive are the calls of the source. The calls are words filed in the database; no cut-off is given here. Square brackets hold non-standard residues; d marks the D form. Peptide text beside a SMILES is read from it. βAla = NCCC(=O)O

Chain of Tyrosine-protein kinase JAK2 (O60674 whole entry, the tested form may be a part): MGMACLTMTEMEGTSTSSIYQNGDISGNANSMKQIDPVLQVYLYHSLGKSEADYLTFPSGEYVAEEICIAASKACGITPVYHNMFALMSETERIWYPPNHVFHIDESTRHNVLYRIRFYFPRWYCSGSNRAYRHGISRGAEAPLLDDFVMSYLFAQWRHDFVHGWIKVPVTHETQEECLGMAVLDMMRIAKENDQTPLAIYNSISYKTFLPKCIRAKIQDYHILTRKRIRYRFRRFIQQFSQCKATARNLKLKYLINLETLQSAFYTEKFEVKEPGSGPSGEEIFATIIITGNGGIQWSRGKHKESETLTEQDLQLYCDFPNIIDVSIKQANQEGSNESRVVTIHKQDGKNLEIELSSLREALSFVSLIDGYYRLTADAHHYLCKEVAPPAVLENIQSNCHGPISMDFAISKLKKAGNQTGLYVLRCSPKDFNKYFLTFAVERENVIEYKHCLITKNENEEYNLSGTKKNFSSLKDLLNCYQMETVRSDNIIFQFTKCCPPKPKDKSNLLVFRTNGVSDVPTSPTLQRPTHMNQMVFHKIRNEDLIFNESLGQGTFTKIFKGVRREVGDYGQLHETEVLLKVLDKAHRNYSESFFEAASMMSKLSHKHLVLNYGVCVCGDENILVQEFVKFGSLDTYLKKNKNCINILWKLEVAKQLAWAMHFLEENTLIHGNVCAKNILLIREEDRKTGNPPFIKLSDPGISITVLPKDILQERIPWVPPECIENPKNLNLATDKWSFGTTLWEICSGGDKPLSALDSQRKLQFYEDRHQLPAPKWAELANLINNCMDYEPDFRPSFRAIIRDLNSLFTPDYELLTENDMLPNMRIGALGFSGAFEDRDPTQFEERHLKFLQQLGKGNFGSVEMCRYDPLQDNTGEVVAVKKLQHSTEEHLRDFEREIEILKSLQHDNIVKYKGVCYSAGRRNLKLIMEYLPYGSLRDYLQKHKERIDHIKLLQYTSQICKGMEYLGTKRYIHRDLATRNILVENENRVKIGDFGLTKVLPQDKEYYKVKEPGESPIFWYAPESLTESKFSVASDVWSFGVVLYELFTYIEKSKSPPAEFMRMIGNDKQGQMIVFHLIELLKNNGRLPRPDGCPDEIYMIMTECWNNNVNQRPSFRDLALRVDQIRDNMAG
Chain of Signal transducer and activator of transcription 3 (Mus musculus) (P42227 whole entry): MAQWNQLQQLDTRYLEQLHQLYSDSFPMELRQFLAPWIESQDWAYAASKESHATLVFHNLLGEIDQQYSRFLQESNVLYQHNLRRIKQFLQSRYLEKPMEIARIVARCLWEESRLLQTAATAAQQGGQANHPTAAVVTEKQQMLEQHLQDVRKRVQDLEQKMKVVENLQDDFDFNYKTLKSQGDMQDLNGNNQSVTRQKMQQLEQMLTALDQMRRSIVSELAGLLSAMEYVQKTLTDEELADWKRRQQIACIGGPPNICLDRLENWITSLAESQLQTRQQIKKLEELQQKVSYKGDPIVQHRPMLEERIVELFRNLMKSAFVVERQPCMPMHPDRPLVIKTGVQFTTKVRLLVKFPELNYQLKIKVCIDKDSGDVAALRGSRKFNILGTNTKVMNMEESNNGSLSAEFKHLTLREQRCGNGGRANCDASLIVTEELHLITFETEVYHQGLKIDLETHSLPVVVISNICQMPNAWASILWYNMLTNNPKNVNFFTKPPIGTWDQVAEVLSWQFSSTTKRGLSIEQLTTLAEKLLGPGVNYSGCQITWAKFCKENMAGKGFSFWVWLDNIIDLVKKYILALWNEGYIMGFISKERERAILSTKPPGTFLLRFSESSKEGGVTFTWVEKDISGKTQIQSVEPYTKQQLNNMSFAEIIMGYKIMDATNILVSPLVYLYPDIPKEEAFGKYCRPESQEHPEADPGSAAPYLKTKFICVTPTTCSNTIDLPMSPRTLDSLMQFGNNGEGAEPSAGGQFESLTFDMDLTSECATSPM

Regarding `CC(=O)N[C@@H](CC(C)C)C(=O)N[C@@H](CCCCN)C(=O)N[C@H](C(=O)N[C@@H](Cc1ccccc1)C(=O)N[C@@H](CO)C(=O)N[C@@H](CO)C(=O)N[C@@H](CCCCN)C(=O)N[C@@H](CO)C(=O)N[C@@H](CCC(=O)O)C(=O)N[C@@H](Cc1ccc(O)cc1)C(=O)N[C@@H](CCC(N)=O)C(=O)N[C@@H](CC(C)C)C(=O)N[C@H](C(=O)N[C@H](C(=O)N[C@@H](CC(N)=O)C(=O)N[C@@H](C)C(=O)N[C@H](C(=O)N[C@@H](CCCNC(=N)N)C(=O)N[C@@H](CCCCN)C(=O)N[C@@H](CC(C)C)C(=O)N[C@@H](CCC(N)=O)C(=O)N[C@@H](CCC(=O)O)C(=O)N[C@@H](CO)C(=O)NCC(N)=O)C(C)C)C(C)C)C(C)C)[C@@H](C)O`, the inhibition (commonly the drop in the measured response relative to a control, in per cent) in [1] was “Active”. The result with RAW264.7 [2], in the data set on RAW264.7 [4] and in the data set on RAW264.7 [7] was Active. The Drug uptake result in data set [3] is recorded as “Active”. For the same compound, the inhibition in data set [5] stood at 65%. For the same compound, the remaining at 2 h, 80 µM in data set [6] was determined as 40%.
As for `CC(=O)N[C@@H](CCCCN)C(=O)NCCC(=O)N[C@@H](Cc1ccccc1)C(=O)N[C@@H](CO)C(=O)N[C@@H](CO)C(=O)N[C@@H](CCCCN)C(=O)N[C@@H](CO)C(=O)N[C@@H](CCC(=O)O)C(=O)N[C@@H](Cc1ccc(O)cc1)C(=O)N[C@@H](CCC(N)=O)C(=O)N[C@@H](CC(C)C)C(=O)NCCC(=O)NCCC(=O)N[C@@H](Cc1ccccc1)C(=O)N[C@@H](Cc1ccc(O)cc1)C(=O)N[C@@H](Cc1c[nH]c2ccccc12)C(=O)N[C@@H](CO)C(=O)N[C@@H](C)C(=O)N[C@H](C(=O)N[C@H](C(N)=O)[C@@H](C)O)C(C)C` (Ac-K[βAla]FSSKSEYQL[βAla][βAla]FYWSAVT-NH2), the inhibition result in [1] is “Active”. Further, the result in the data set on RAW264.7 [2], with RAW264.7 [4] and in the data set with RAW264.7 [7] was Active. For the same compound, the Drug uptake entry in data set [3] is “Active”. Besides, the Stability result in data set [8] is “Stable”. The Activity entry in [9] was “Dose-dependent effect”. For the same compound, binding in data set [9] was put at a Kd of 11 µM. Moreover, the inhibition in data set [5] is 65%. For the same compound, in data set [6], the remaining at 2 h, 80 µM turned out to be 70%.
In the case of Ac-AAARAAARAAARAAARAAARAAAA-NH2, the inhibition result in data set [1] is “inactive”. For the same compound, the result in the data set on RAW264.7 [2], in the data set on RAW264.7 [4] and with RAW264.7 [7] was inactive.
For the compound Ac-FSSKSEYQLVVNAVRKLQESGFYWSAVT-NH2, the Stability entry in data set [8] was “Stable”. For the same compound, in data set [9], the Activity entry is “Dose-dependent effect”. Besides, the metabolised at 2 h, 80 µM in [10] was 100%.
For Ac-VVNAVRKLQESGFYWSAVT-NH2, the Stability result in [8] is recorded as “Stable”. Besides, in data set [9], the Activity result is “Dose-dependent effect”.
